Converted amounts (≈) assume the structure as drawn.
Experiments:
Assay type in all cases: functional
Candida albicans [1] = experiment: Antifungal activity against Candida albicans clinical isolates after 48 hrs by broth microdilution method
Method in brief: (§1)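 Clinical isolates from Japanese hospitals or culture collections were tested by broth microdilution in RPMI 1640-MOPS. Inoculum was 0.57 × 10^3–2.5 × 10^3 CFU/ml for yeasts and 0.4 × 10^4–3.3 × 10^4 CFU/ml for filamentous fungi. Incubation was at 35°C for about 48 h, or 72 h where footnoted. Results were summarised as MIC range, MIC50 and MIC90.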

Candida albicans [2] = experiment: Antifungal activity against Candida albicans ATCC MYA-2732 after 47 hrs by broth microdilution method; conditions: ATCC MYA-2732, 47 h
Method in brief: (§2)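 Fluconazole-resistant or susceptible-dose-dependent C. albicans ATCC strains were tested by broth microdilution in RPMI 1640-MOPS. Inoculum was 1.1 × 10^3–1.5 × 10^3 CFU/ml, with incubation at 35°C for about 47 h. Yeast MIC was read as about 50% turbidity decrease relative to growth control, except amphotericin B, read at complete inhibition.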

Aspergillus fumigatus [3] = experiment: Antifungal activity against Aspergillus fumigatus clinical isolates after 48 hrs by broth microdilution method; method in brief: as §1
[4] = tested on: Meyerozyma guilliermondii; experiment: Antifungal activity against Candida guilliermondii IFO 10279 after 48 hrs by broth microdilution method; conditions: IFO 10279, 48 h
Method in brief: (§3)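 CLSI M27-A2 (yeasts) / M38-A (moulds) broth microdilution in RPMI 1640 buffered to pH 7.0 with 0.165 M MOPS. Malassezia furfur got the same medium supplemented with glucose, bile salts, glycerol, glycerol monostearate and Tween 20. Final inoculum 0.65 × 10^3–2.5 × 10^3 CFU/ml for yeasts and 0.87 × 10^4–3.8 × 10^4 CFU/ml for filamentous fungi. Incubation at 35°C except M. racemosus and F. solani, which were held at 30°C.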

Candida parapsilosis [5] = experiment: Antifungal activity against Candida parapsilosis NBRC 10219 after 48 hrs by broth microdilution method; conditions: Lodderomyces parapsilosis, NBRC 10219, 48 h
Method in brief: (§4)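 CLSI M27-A2 (yeasts) or M38-A (A. fumigatus) broth microdilution in RPMI 1640 buffered to pH 7.0 with 0.165 M MOPS. Final inocula were 0.65–2.5 × 10^3 CFU/ml for yeasts and 0.87–3.8 × 10^4 CFU/ml for filamentous fungi. Incubation was at 35°C for about 48 h (72 h for C. neoformans). MIC was the lowest concentration giving a prominent (~50%) turbidity drop versus growth control; amphotericin B required complete inhibition.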

Cryptococcus neoformans [6] = experiment: Antifungal activity against Cryptococcus neoformans ATCC 90112 after 72 hrs by broth microdilution method; conditions: ATCC 90112, 72 h; method in brief: as §4
Saccharomyces cerevisiae = experiment: Antifungal activity against Saccharomyces cerevisiae ATCC 24657 after 48 hrs by broth microdilution method; conditions: ATCC 24657, 48 h; method in brief: as §3
Aspergillus fumigatus [7] = experiment: Antifungal activity against Aspergillus fumigatus IFM 46895 after 48 hrs by broth microdilution method; conditions: IFM 46895, 48 h; method in brief: as §3
Aspergillus fumigatus [8] = experiment: Antifungal activity against Aspergillus fumigatus ATCC 16424 after 48 hrs by broth microdilution method; conditions: ATCC 16424, 48 h; method in brief: as §4
Pichia kudriavzevii = experiment: Antifungal activity against Candida krusei clinical isolates after 48 hrs by broth microdilution method
Method in brief: (§5)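 Japanese hospital Candida isolates were tested by CLSI M27-A2 broth microdilution in RPMI 1640–MOPS, pH 7.0, with inocula of 0.57–2.5 × 10^3 CFU/ml at 35°C for about 48 h. Inocula came from 24-h potato dextrose agar cultures. MIC was the lowest concentration with about 50% turbidity reduction versus growth control (complete inhibition for amphotericin B). Range, MIC50 and MIC90 were reported.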

Nakaseomyces glabratus [9] = experiment: Antifungal activity against Candida glabrata ATCC 90030 after 48 hrs by broth microdilution method; conditions: ATCC 90030, 48 h; method in brief: as §3
Malassezia furfur = experiment: Antifungal activity against Malassezia furfur NBRC 0656 after 48 hrs by broth microdilution method; conditions: NBRC 0656, 48 h; method in brief: as §3
Candida albicans [10] = experiment: Antifungal activity against Candida albicans ATCC 64124 after 47 hrs by broth microdilution method; conditions: ATCC 64124, 47 h
Method in brief: (§6)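 Fluconazole-resistant or susceptible-dose-dependent ATCC C. albicans strains were tested by CLSI M27-A2 broth microdilution in RPMI 1640–0.165 M MOPS, pH 7.0, with a final inoculum of 1.1–1.5 × 10^3 CFU/ml at 35°C for about 47 h. MIC was the lowest concentration with a prominent (~50%) turbidity decrease relative to growth control; amphotericin B was read at complete inhibition.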

Candida albicans [11] = experiment: Antifungal activity against Candida albicans ATCC MYA-574 after 47 hrs by broth microdilution method; conditions: ATCC MYA-574, 47 h; method in brief: as §2
Candida albicans [12] = experiment: Antifungal activity against Candida albicans ATCC 24433 after 48 hrs by broth microdilution method; conditions: ATCC 24433, 48 h; method in brief: as §4
Aspergillus flavus = experiment: Antifungal activity against Aspergillus flavus NBRC 6343 after 48 hrs by broth microdilution method; conditions: NBRC 6343, 48 h; method in brief: as §3
Candida parapsilosis [13] = experiment: Antifungal activity against Candida parapsilosis clinical isolates after 48 hrs by broth microdilution method; conditions: Lodderomyces parapsilosis; method in brief: as §5
Candida albicans [14] = experiment: Antifungal activity against Candida albicans ATCC MYA-575 after 47 hrs by broth microdilution method; conditions: ATCC MYA-575, 47 h; method in brief: as §6
Aspergillus niger = experiment: Antifungal activity against Aspergillus niger NBRC 33023 after 48 hrs by broth microdilution method; conditions: NBRC 33023, 48 h; method in brief: as §3
Cryptococcus neoformans [15] = experiment: Antifungal activity against Cryptococcus neoformans ATCC 90113 after 72 hrs by broth microdilution method; conditions: ATCC 90113, 72 h; method in brief: as §3
Nakaseomyces glabratus [16] = experiment: Antifungal activity against Candida glabrata clinical isolates after 48 hrs by broth microdilution method; method in brief: as §1

Compound | MIC (Candida albicans [1]) [µg/mL] | MIC50 (Candida albicans [1]) [µg/mL] | MIC90 (Candida albicans [1]) [µg/mL] | MIC (Candida albicans [2]) [µg/mL] | MIC50 (Aspergillus fumigatus [3]) [µg/mL] | MIC90 (Aspergillus fumigatus [3]) [µg/mL] | MFC [4] [µg/mL] | MIC [4] [µg/mL] | MFC (Candida parapsilosis [5]) [µg/mL] | MIC (Candida parapsilosis [5]) [µg/mL] | MFC (Cryptococcus neoformans [6]) [µg/mL] | MIC (Cryptococcus neoformans [6]) [µg/mL] | MFC (Saccharomyces cerevisiae) [µg/mL] | MIC (Saccharomyces cerevisiae) [µg/mL] | MFC (Aspergillus fumigatus [7]) [µg/mL] | MIC (Aspergillus fumigatus [7]) [µg/mL] | MFC (Aspergillus fumigatus [8]) [µg/mL] | MIC (Aspergillus fumigatus [8]) [µg/mL] | MIC50 (Pichia kudriavzevii) [µg/mL] | MIC90 (Pichia kudriavzevii) [µg/mL] | other results
OC(Cn1cncn1)(Cn1cncn1)c1ccc(F)cc1F [FLUCONAZOLE] | 0.125 (≈ 0.408 µM) | 0.125 (≈ 0.408 µM) | 0.25 (≈ 0.816 µM) | 16 (≈ 52.2 µM) | > 64 | > 64 | > 64 | 4 (≈ 13.1 µM) | > 64 | 1 (≈ 3.27 µM) | > 64 | 1 (≈ 3.27 µM) | > 64 | 8 (≈ 26.1 µM) | > 64 | > 64 | > 64 | > 64 | 64 (≈ 209 µM) | 64 (≈ 209 µM) | MIC (Aspergillus fumigatus [3]): > 64 µg/mL; MFC (Nakaseomyces glabratus [9]): > 64 µg/mL; MIC (Nakaseomyces glabratus [9]): 8 µg/mL (≈ 26.1 µM); MFC (Malassezia furfur): > 64 µg/mL; MIC (Malassezia furfur): 4 µg/mL (≈ 13.1 µM); MIC (Candida albicans [10]): > 64 µg/mL; MIC (Candida albicans [11]): 64 µg/mL (≈ 209 µM); MFC (Candida albicans [12]): > 64 µg/mL; MIC (Candida albicans [12]): 0.125 µg/mL (≈ 0.408 µM); MFC (Aspergillus flavus): > 64 µg/mL; MIC (Aspergillus flavus): > 64 µg/mL; MIC50 (Candida parapsilosis [13]): 0.5 µg/mL (≈ 1.63 µM); MIC90 (Candida parapsilosis [13]): 1 µg/mL (≈ 3.27 µM); MIC (Candida albicans [14]): 16 µg/mL (≈ 52.2 µM); MFC (Aspergillus niger): > 64 µg/mL; MIC (Aspergillus niger): > 64 µg/mL; MFC (Cryptococcus neoformans [15]): > 64 µg/mL; MIC (Cryptococcus neoformans [15]): 4 µg/mL (≈ 13.1 µM)
C[C@@H](c1ncncc1F)[C@](O)(Cn1cncn1)c1ccc(F)cc1F [VORICONAZOLE] | 0.0039 (≈ 0.0112 µM) | 0.0039 (≈ 0.0112 µM) | 0.0078 (≈ 0.0223 µM) | 0.25 (≈ 0.716 µM) | 1 (≈ 2.86 µM) | 1 (≈ 2.86 µM) | 0.5 (≈ 1.43 µM) | 0.0625 (≈ 0.179 µM) | > 64 | 0.0313 (≈ 0.0896 µM) | > 64 | 0.0313 (≈ 0.0896 µM) | > 64 | 0.125 (≈ 0.358 µM) | 4 (≈ 11.5 µM) | 0.5 (≈ 1.43 µM) | 32 (≈ 91.6 µM) | 0.25 (≈ 0.716 µM) | 0.5 (≈ 1.43 µM) | 0.5 (≈ 1.43 µM) | MIC50 (Nakaseomyces glabratus [16]): 0.125 µg/mL (≈ 0.358 µM); MIC90 (Nakaseomyces glabratus [16]): 0.5 µg/mL (≈ 1.43 µM); MFC (Nakaseomyces glabratus [9]): > 64 µg/mL; MIC (Nakaseomyces glabratus [9]): 0.25 µg/mL (≈ 0.716 µM); MFC (Malassezia furfur): > 64 µg/mL; MIC (Malassezia furfur): 0.0625 µg/mL (≈ 0.179 µM); MIC (Candida albicans [10]): 16 µg/mL (≈ 45.8 µM); MIC (Candida albicans [11]): 0.25 µg/mL (≈ 0.716 µM); MFC (Candida albicans [12]): > 64 µg/mL; MIC (Candida albicans [12]): 0.0078 µg/mL (≈ 0.0223 µM); MFC (Aspergillus flavus): 1 µg/mL (≈ 2.86 µM); MIC (Aspergillus flavus): 0.5 µg/mL (≈ 1.43 µM); MIC50 (Candida parapsilosis [13]): 0.0156 µg/mL (≈ 0.0447 µM); MIC90 (Candida parapsilosis [13]): 0.0313 µg/mL (≈ 0.0896 µM); MIC (Candida albicans [14]): 0.0625 µg/mL (≈ 0.179 µM); MFC (Aspergillus niger): 16 µg/mL (≈ 45.8 µM); MIC (Aspergillus niger): 0.5 µg/mL (≈ 1.43 µM); MFC (Cryptococcus neoformans [15]): > 64 µg/mL; MIC (Cryptococcus neoformans [15]): 0.0625 µg/mL (≈ 0.179 µM)
